Test results taken from ChEMBL document CHEMBL5230178, “6-Bromoindirubin-3'-oxime derivatives are highly active colistin adjuvants against Klebsiella pneumoniae” (RSC Med Chem, 2023).
The source made the active and inactive calls. No cut-off for these calls is given here.

Legend:
[1] = system: Acinetobacter baumannii; assay: Potentiation of colistin-induced antimicrobial activity against colistin resistant Acinetobacter baumannii 3941 assessed as assessed as colistin MIC at 5 uM incubated for 16 hrs by broth microdilution method; assay type: functional
Method in brief: (§1)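 Bacteria grown 6 h in CAMHB, diluted to 5×10^5 CFU/mL. Fixed adjuvant concentration added from DMSO stock; an undosed aliquot gives the colistin MIC alone. Colistin serially two-fold diluted in the compound-dosed suspension. MIC taken at 90% growth inhibition versus untreated wells. Fold change is colistin MIC alone over MIC with adjuvant. Duplicate, repeated at least twice.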

[2] = system: Klebsiella pneumoniae; assay: Potentiation of colistin-induced antibacterial activity against colistin-resistant Klebsiella pneumoniae B9 assessed as fold change in colistin MIC at 3 uM incubated for 16 hrs by broth microdilution method; assay type: functional; method in brief: as §1
[3] = system: Klebsiella pneumoniae; assay: Potentiation of colistin-induced antibacterial activity against colistin resistant Klebsiella pneumoniae F2210291 harbouring mcr-1 gene assessed as colistin MIC at 5 uM incubated for 16 hrs by broth microdilution method; assay type: functional; method in brief: as §1
[4] = system: Klebsiella pneumoniae; assay: Potentiation of colistin-induced antibacterial activity against colistin-resistant Klebsiella pneumoniae B9 assessed as fold change in colistin MIC at 5 uM incubated for 16 hrs by broth microdilution method; assay type: functional; method in brief: as §1
[5] = system: Acinetobacter baumannii; assay: Antimicrobial activity against colistin resistant Acinetobacter baumannii 3941 assessed as inhibition of microbial growth incubated for 16 hrs by broth microdilution method; assay type: functional, organism-based
Method in brief: (§2)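 Bacteria grown 6 h in cation-adjusted Mueller Hinton broth (CAMHB), subcultured to 5×10^5 CFU/mL. Compound added from DMSO stock and serially two-fold diluted in the culture. Incubated stationary at 37 °C for 16 h. MIC taken as the lowest concentration giving 90% growth inhibition versus untreated wells. Duplicate, repeated at least twice.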

[6] = system: Klebsiella pneumoniae; assay: Potentiation of colistin-induced antibacterial activity against colistin-resistant Klebsiella pneumoniae B9 assessed as fold change in colistin MIC at 1 uM incubated for 16 hrs by broth microdilution method; assay type: functional; method in brief: as §1
[7] = system: Klebsiella pneumoniae; assay: Antibacterial activity against Klebsiella pneumoniae B9 assessed as inhibition of bacterial growth incubated for 16 hrs by broth microdilution method; assay type: functional
Method in brief: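 Broth microdilution in CAMHB. Six-hour culture diluted to 5×10^5 CFU/mL, compound added from DMSO stock, two-fold serial dilution. MIC is the lowest concentration giving 90% growth inhibition versus untreated wells. Run in duplicate, repeated at least twice.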

[8] = system: Escherichia coli; assay: Potentiation of colistin-induced antimicrobial activity against colistin resistant Escherichia coli 25922 harbouring mcr-1 gene assessed as colistin MIC at 5 uM incubated for 16 hrs by broth microdilution method; assay type: functional; method in brief: as §1
[9] = system: Pseudomonas aeruginosa; assay: Antimicrobial activity against colistin resistant Pseudomonas aeruginosa TRPA 162 assessed as inhibition of microbial growth incubated for 16 hrs by broth microdilution method; assay type: functional, organism-based; method in brief: as §2
[10] = system: Klebsiella pneumoniae; assay: Potentiation of colistin-induced antibacterial activity against colistin-resistant Klebsiella pneumoniae B9 assessed as colistin MIC at 1 uM incubated for 16 hrs by broth microdilution method; assay type: functional; method in brief: as §1
[11] = system: Escherichia coli; assay: Antimicrobial activity against colistin resistant Escherichia coli 25922 harbouring mcr-1 gene assessed as inhibition of microbial growth incubated for 16 hrs by broth microdilution method; assay type: functional, organism-based; method in brief: as §2
[12] = system: Klebsiella pneumoniae; assay: Potentiation of colistin-induced antibacterial activity against colistin resistant Klebsiella pneumoniae C3 assessed as colistin MIC at 5 uM incubated for 16 hrs by broth microdilution method; assay type: functional; method in brief: as §1
[13] = system: Klebsiella pneumoniae; assay: Potentiation of colistin-induced antibacterial activity against colistin resistant Klebsiella pneumoniae B9 assessed as colistin MIC at 5 uM incubated for 16 hrs by broth microdilution method; assay type: functional; method in brief: as §1
[14] = system: Klebsiella pneumoniae; assay: Potentiation of colistin-induced antibacterial activity against colistin-resistant Klebsiella pneumoniae B9 assessed as colistin MIC at 3 uM incubated for 16 hrs by broth microdilution method; assay type: functional; method in brief: as §1
[15] = system: Pseudomonas aeruginosa; assay: Potentiation of colistin-induced antimicrobial activity against colistin-resistant Pseudomonas aeruginosa TRPA 162 assessed as colistin MIC at 5 uM incubated for 16 hrs by broth microdilution method; assay type: functional; method in brief: as §1
[16] = system: Klebsiella pneumoniae; assay: Potentiation of colistin-induced antibacterial activity against colistin resistant Klebsiella pneumoniae I2 assessed as colistin MIC at 5 uM incubated for 16 hrs by broth microdilution method; assay type: functional; method in brief: as §1
[17] = system: Klebsiella pneumoniae; assay: Potentiation of colistin-induced antibacterial activity against colistin resistant Klebsiella pneumoniae F9 assessed as colistin MIC at 5 uM incubated for 16 hrs by broth microdilution method; assay type: functional; method in brief: as §1
[18] = system: Klebsiella pneumoniae; assay: Antibacterial activity against colistin resistant Klebsiella pneumoniae I2 assessed as inhibition of bacterial growth incubated for 16 hrs by broth microdilution method; assay type: functional, organism-based; method in brief: as §2
[19] = system: Klebsiella pneumoniae; assay: Antibacterial activity against colistin resistant Klebsiella pneumoniae F9 assessed as inhibition of bacterial growth incubated for 16 hrs by broth microdilution method; assay type: functional, organism-based; method in brief: as §2
[20] = system: Klebsiella pneumoniae; assay: Antibacterial activity against colistin resistant Klebsiella pneumoniae F2210291 harbouring mcr-1 gene assessed as inhibition of bacterial growth incubated for 16 hrs by broth microdilution method; assay type: functional, organism-based; method in brief: as §2
[21] = system: Klebsiella pneumoniae; assay: Antibacterial activity against colistin resistant Klebsiella pneumoniae C3 assessed as inhibition of bacterial growth incubated for 16 hrs by broth microdilution method; assay type: functional, organism-based; method in brief: as §2

O=C1Nc2cc(Br)ccc2/C1=C1/Nc2c(Cl)cccc2/C1=N\O was tested, and the MIC [1] was greater than 16 µg/mL, the “fold change (FC)” value [2] was 256 and the MIC [3] was 2 µg/mL. For the same molecule, the “fold change (FC)” value [4] was 512, the Activity [5] was “inactive” and the “fold change (FC)” value [6] was 16. For the same molecule, the MIC [7] was greater than 200 µM, the MIC [8] was 2 µg/mL and the Activity [9] was “inactive”. The MIC [10] was 32 µg/mL, the Activity [11] was “inactive” and the MIC [12] was 4 µg/mL. For the same molecule, the MIC [13] was 1 µg/mL, the MIC [14] was 2 µg/mL and the MIC [15] was greater than 16 µg/mL. It also gave an MIC [16] of 4 µg/mL and an MIC [17] of 4 µg/mL.
With O=C1Nc2cc(Cl)ccc2/C1=C1/Nc2ccccc2/C1=N\O the “fold change (FC)” value [4] was 128, the MIC [7] was greater than 200 µM and the MIC [13] was 4 µg/mL.
For COLISTIN, the MIC [18] was 512 µg/mL, the MIC [5] was 1020 µg/mL and the MIC [19] was 256 µg/mL. The MIC [7] was 512 µg/mL, the MIC [9] was 1020 µg/mL and the MIC [11] was 16 µg/mL. The MIC [20] was 16 µg/mL and the MIC [21] was 128 µg/mL.
COc1ccc2c(c1)NC(=O)/C2=C1\Nc2ccccc2\C1=N/O showed an MIC [7] greater than 200 µM and an MIC [13] greater than 16 µg/mL.
For O=C1Nc2c(Br)cccc2/C1=C1/Nc2ccccc2/C1=N\O, the MIC [7] was greater than 200 µM and the MIC [13] was greater than 16 µg/mL.
Work on O=C1Nc2c(Cl)cccc2/C1=C1/Nc2ccccc2/C1=N\O yielded an MIC [7] greater than 200 µM and an MIC [13] greater than 16 µg/mL.
For O=C1Nc2cc(Br)ccc2/C1=C1/Nc2cc(Br)ccc2/C1=N\O, the “fold change (FC)” value [4] was 64, the MIC [7] was greater than 200 µM and the MIC [13] was 8 µg/mL.
Cc1ccc2c(c1)C(=N\O)/C(=C1/C(=O)Nc3cc(Br)ccc31)N2 showed an MIC [13] greater than 16 µg/mL.
In the case of O=C1Nc2cc(Br)ccc2/C1=C1/Nc2ccccc2/C1=N\O [6BIO], the MIC [1] was greater than 16 µg/mL, the “fold change (FC)” value [2] was 16 and the MIC [3] was 2 µg/mL. For the same molecule, the “fold change (FC)” value [4] was 512, the Activity [5] was “inactive” and the MIC [7] was greater than 200 µM. For the same molecule, the MIC [8] was 2 µg/mL, the Activity [9] was “inactive” and the MIC [10] was greater than 64 µg/mL. The Activity [11] was “inactive”, the MIC [12] was 4 µg/mL and the MIC [13] was 1 µg/mL. It also gave an MIC [14] of 32 µg/mL, an MIC [15] greater than 16 µg/mL and an MIC [16] of 8 µg/mL. The MIC [17] was 4 µg/mL.
With O=C1Nc2cc(C(F)(F)F)ccc2/C1=C1/Nc2ccccc2/C1=N\O the “fold change (FC)” value [4] was 64, the MIC [7] was greater than 200 µM and the MIC [13] was 8 µg/mL.
For O=C1Nc2cc(Br)ccc2/C1=C1/Nc2cc(F)c(F)cc2/C1=N\O, the “fold change (FC)” value [2] was 128, the “fold change (FC)” value [4] was 512 and the MIC [7] was greater than 200 µM. It also gave an MIC [10] greater than 64 µg/mL, an MIC [13] of 1 µg/mL and an MIC [14] of 4 µg/mL.
O=C1Nc2cc(Br)ccc2/C1=C1/Nc2ccc(Cl)cc2/C1=N\O was tested, and the “fold change (FC)” value [2] was 32, the “fold change (FC)” value [4] was 256 and the MIC [7] was greater than 200 µM. The MIC [10] was greater than 64 µg/mL, the MIC [13] was 2 µg/mL and the MIC [14] was 16 µg/mL.
For O=C1Nc2cc(Br)ccc2/C1=C1/Nc2ccc(C(F)(F)F)cc2/C1=N\O, the “fold change (FC)” value [4] was 64, the MIC [7] was greater than 200 µM and the MIC [13] was 8 µg/mL.
For O=C1Nc2ccc(Cl)cc2/C1=C1/Nc2ccccc2/C1=N\O, the MIC [7] was greater than 200 µM and the MIC [13] was greater than 16 µg/mL.
For O=C1Nc2cc(Br)ccc2/C1=C1/Nc2ccc(Br)cc2/C1=N\O, the “fold change (FC)” value [4] was 128, the MIC [7] was greater than 200 µM and the MIC [13] was 4 µg/mL.
